# Assay results as given in ChEMBL document CHEMBL1143334, “Peri-substituted hexahydro-indolones as novel, potent and selective human EP3 receptor antagonists” (Bioorg Med Chem Lett, 2009).
# Calls of active or inactive are those of the source. The calls are words filed in the database; no cut-off is given here.
# Columns and labels:
# [1] = Aqueous solubility in 50 mM PSB buffer at pH 7.4 by HPLC analysis; format: physicochemical
# In short: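 Samples were stirred overnight in 50 mM PSB buffer, pH 7.4, then filtered. Concentration was measured by HPLC against a 5-point standard curve, giving thermodynamic solubility.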
# [2] = target: T1, Prostaglandin E2 receptor EP3 subtype (Homo sapiens, UniProt P43115); assay: Antagonist activity at human EP3 receptor expressed in CHO-K1 cells assessed as reversal of inhibition of forskolin-induced cAMP production; format: functional, cell-based
# T1 sequence (P43115 whole entry): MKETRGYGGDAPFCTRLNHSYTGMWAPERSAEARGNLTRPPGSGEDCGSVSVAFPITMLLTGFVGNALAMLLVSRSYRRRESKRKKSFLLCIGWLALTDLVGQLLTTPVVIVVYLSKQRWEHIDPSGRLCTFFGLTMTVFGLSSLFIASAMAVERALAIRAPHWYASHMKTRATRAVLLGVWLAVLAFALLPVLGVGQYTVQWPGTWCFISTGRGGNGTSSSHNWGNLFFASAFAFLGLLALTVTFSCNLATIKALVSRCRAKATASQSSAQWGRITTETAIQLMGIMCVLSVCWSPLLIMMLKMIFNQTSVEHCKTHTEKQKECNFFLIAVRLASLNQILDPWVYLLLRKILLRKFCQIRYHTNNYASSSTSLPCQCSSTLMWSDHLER
# In short: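 CHO-K1 cells stably expressing human EP3 were exposed to increasing test compound concentrations for 10 min at 37 °C, with 5 μM forskolin plus 5 nM PGE2 present. Read-out was the block of PGE2's inhibition of the forskolin-induced cAMP rise, giving IC50.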
# [3] = Metabolic stability in rat liver microsomes after 30 mins; format: ADME, Microsome; conditions: read-out: Stability
# In short: (§1)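 Compound was incubated 30 min with liver microsomes from each species. Percent parent remaining was measured by LC/MS/MS.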
# [4] = target: T1, Prostaglandin E2 receptor EP3 subtype; assay: Displacement of [3H]PGE2 from human EP3 receptor
# In short: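 Displacement of [3H]-PGE2 from human EP3 receptor membrane preparations was run in buffer. IC50 values come from at least three experiments each.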
# [5] = target: T2, Prostaglandin E2 receptor EP3 subtype (Homo sapiens) (UniProt P43115); assay: Ratio of IC50 for human EP3 receptor in presence of 10% human serum to IC50 for human EP3 receptor in buffer
# T2 sequence (whole entry): T1 sequence (P43115 whole entry)
# In short: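 Displacement of [3H]-PGE2 from human EP3 membrane preparations was run both with 10% human serum and in buffer alone. Fold-shift is IC50 with serum divided by IC50 in buffer.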
# [6] = Metabolic stability in human liver microsomes after 30 mins; format: ADME, Microsome; conditions: read-out: Stability; in short: as §1
# Homo sapiens [7] = species: Homo sapiens; assay: Selectivity of human EP1 receptor over human EP3 receptor
# [8] = target: T3, Prostaglandin E2 receptor EP1 subtype (Homo sapiens) (UniProt P34995); assay: Binding affinity to human EP1 receptor at 20 uM by radioligand binding assay
# T3 sequence (whole entry): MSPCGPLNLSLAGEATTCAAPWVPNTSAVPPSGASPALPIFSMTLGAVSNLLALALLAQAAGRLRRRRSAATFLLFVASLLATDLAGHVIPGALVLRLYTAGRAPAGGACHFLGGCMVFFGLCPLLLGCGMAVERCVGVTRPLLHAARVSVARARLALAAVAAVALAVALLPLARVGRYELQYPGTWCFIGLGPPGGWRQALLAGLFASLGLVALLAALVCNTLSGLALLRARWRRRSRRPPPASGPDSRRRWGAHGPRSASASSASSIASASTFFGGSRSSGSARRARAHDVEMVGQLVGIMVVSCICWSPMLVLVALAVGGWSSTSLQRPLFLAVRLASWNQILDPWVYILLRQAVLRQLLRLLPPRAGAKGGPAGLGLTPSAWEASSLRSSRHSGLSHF
# Homo sapiens [9] = species: Homo sapiens; assay: Selectivity of human FP receptor over human EP3 receptor
# [10] = target: Prostaglandin F2-alpha receptor (Homo sapiens, UniProt P43088); assay: Binding affinity to human FP receptor by radioligand binding assay
# Sequence of Prostaglandin F2-alpha receptor (P43088 whole entry): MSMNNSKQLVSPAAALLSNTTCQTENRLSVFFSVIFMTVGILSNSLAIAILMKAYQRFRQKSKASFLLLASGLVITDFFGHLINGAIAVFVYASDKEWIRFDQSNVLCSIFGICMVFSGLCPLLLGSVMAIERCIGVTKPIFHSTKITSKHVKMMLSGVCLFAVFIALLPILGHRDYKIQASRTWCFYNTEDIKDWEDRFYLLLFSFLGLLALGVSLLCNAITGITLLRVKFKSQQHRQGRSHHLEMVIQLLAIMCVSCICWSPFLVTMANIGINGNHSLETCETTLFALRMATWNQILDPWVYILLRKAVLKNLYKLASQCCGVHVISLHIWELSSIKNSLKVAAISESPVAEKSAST
# [11] = target: T4, Prostaglandin E2 receptor EP2 subtype (Homo sapiens, UniProt P43116); assay: Binding affinity to human EP2 receptor at 20 uM by radioligand binding assay
# T4 sequence (P43116 whole entry): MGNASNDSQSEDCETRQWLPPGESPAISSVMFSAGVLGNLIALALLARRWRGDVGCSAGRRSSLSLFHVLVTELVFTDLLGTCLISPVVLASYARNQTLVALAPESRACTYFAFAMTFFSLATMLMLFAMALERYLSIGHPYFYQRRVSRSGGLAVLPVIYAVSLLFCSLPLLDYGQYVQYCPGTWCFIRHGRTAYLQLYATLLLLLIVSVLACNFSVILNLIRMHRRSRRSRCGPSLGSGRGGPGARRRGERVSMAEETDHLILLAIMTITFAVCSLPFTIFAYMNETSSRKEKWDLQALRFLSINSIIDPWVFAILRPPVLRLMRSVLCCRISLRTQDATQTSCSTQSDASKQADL
# Homo sapiens [12] = species: Homo sapiens; assay: Selectivity of human EP2 receptor over human EP3 receptor
# [13] = target: T5, Prostaglandin E2 receptor EP4 subtype (Homo sapiens, UniProt P35408); assay: Binding affinity to human EP4 receptor at 20 uM by radioligand binding assay
# T5 sequence (P35408 whole entry): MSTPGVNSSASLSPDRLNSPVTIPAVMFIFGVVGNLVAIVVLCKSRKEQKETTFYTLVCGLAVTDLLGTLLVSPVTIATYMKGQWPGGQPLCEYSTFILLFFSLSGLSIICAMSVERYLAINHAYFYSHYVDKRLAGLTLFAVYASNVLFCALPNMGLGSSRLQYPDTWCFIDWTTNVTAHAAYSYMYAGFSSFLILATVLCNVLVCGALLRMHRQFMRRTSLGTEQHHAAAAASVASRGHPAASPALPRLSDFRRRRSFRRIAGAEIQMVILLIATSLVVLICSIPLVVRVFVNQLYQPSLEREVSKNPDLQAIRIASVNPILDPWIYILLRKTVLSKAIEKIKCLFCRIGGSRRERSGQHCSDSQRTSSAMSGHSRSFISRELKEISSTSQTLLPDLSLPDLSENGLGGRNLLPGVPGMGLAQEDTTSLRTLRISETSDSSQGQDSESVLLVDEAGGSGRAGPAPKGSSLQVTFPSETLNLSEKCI
# Homo sapiens [14] = species: Homo sapiens; assay: Selectivity of human EP4 receptor over human EP3 receptor
# [15] = target: T5, Prostaglandin E2 receptor EP4 subtype; assay: Binding affinity to human EP4 receptor by radioligand binding assay
# [16] = target: T6, Prostaglandin E2 receptor EP1 subtype (Homo sapiens, UniProt P34995); assay: Binding affinity to human EP1 receptor by radioligand binding assay
# T6 sequence (P34995 whole entry): T3 sequence (whole entry)
# [17] = target: T4, Prostaglandin E2 receptor EP2 subtype; assay: Binding affinity to human EP2 receptor by radioligand binding assay
# [18] = Metabolic stability in monkey liver microsomes after 30 mins; format: ADME, Macaca mulatta, Microsome; conditions: rhesus monkey, read-out: Stability; in short: as §1
# [19] = Metabolic stability in dog liver microsomes after 30 mins; format: ADME, Canis lupus familiaris, Microsome; conditions: read-out: Stability; in short: as §1
Structure (SMILES),solubility [1],IC50 [2],remaining at 0.5 h [3],IC50 [4],fold change (FC) [5],remaining at 0.5 h [6],Selectivity ratio (Homo sapiens [7]),Activity [8],Selectivity ratio (Homo sapiens [9]),IC50 [10],Activity [11],Selectivity ratio (Homo sapiens [12]),Activity [13],Selectivity ratio (Homo sapiens [14]),IC50 [15],IC50 [16],IC50 [17],remaining at 0.5 h [18],remaining at 0.5 h [19]
CC1C(=O)N(Cc2ccc(F)c(F)c2)c2c(/C=C/C(=O)NS(=O)(=O)c3cc(F)c(F)cc3F)cccc21 (centres undefined),1580 µg/mL,,,,,,,,,,,,,,,,,,
CC12CCCC(/C=C/C(=O)NS(=O)(=O)c3cc(Cl)c(Cl)s3)=C1N(Cc1ccc(F)c(F)c1)C(=O)C2 (centres undefined),,0.0052 µM,22%,0.0035 µM,17.7,80%,,,,,,,,,,,,,
COc1cccc(CN2C(=O)CC3(C)CCCC(/C=C/C(=O)NS(=O)(=O)c4cc(Cl)c(Cl)s4)=C23)c1 (centres undefined),,0.0058 µM,64%,0.0064 µM,4.8,62%,> 1000,inactive,> 1000,6.1 µM,inactive,> 1000,inactive,> 1000,,,,,
CC12CCCC(/C=C/C(=O)NS(=O)(=O)c3cc(F)c(F)cc3F)=C1N(Cc1cccc(Cl)c1Cl)C(=O)C2 (centres undefined),,0.0045 µM,50%,0.0043 µM,5.8,49%,> 1000,inactive,> 1000,7.4 µM,inactive,> 1000,inactive,> 1000,,,,,
COc1cccc(CN2C(=O)CC3(C)CCCC(/C=C/C(=O)NS(=O)(=O)c4ccc(F)c(F)c4)=C23)c1 (centres undefined),,,42%,0.0129 µM,4.2,76%,> 1000,,> 1000,6.4 µM,inactive,> 1000,,> 1000,7.5 µM,1.4 µM,,,
CC12CCCC(/C=C/C(=O)NS(=O)(=O)c3cc(Cl)c(Cl)s3)=C1N(Cc1ccc(F)cc1)C(=O)C2 (centres undefined),,,50%,0.0038 µM,3,74%,> 1000,inactive,> 1000,27.4 µM,inactive,> 1000,inactive,> 1000,,,,,
CC12CCCC(/C=C/C(=O)NS(=O)(=O)c3ccc(F)c(F)c3)=C1N(Cc1ccc(F)c(F)c1)C(=O)C2 (centres undefined),,,82%,0.0094 µM,3.2,79%,> 1000,inactive,> 1000,16.4 µM,,> 1000,,> 1000,7.7 µM,,2.3 µM,,
Cc1cn(Cc2ccc(F)c(F)c2)c2c(/C=C/C(=O)NS(=O)(=O)c3cc(F)c(F)cc3F)cc(F)cc12,< 40 µg/mL,,,,,,,,,,,,,,,,,,
CC12CCCC(/C=C/C(=O)NS(=O)(=O)c3cc(F)c(F)cc3F)=C1N(Cc1ccc(Cl)cc1Cl)C(=O)C2 (centres undefined),,,37%,0.0037 µM,7,62%,> 1000,,> 1000,7.6 µM,inactive,> 1000,,> 1000,20.8 µM,11.6 µM,,,
CC12CCCC(/C=C/C(=O)NS(=O)(=O)c3cc(F)cc(F)c3)=C1N(Cc1ccc(F)cc1)C(=O)C2 (centres undefined),,,,0.0841 µM,5.4,,> 1000,inactive,> 1000,4.2 µM,inactive,> 1000,inactive,> 1000,,,,,
CC12CCCC(/C=C/C(=O)NS(=O)(=O)c3cc(Cl)c(Cl)s3)=C1N(Cc1ccc3ccccc3c1)C(=O)C2 (centres undefined),,,54%,0.0068 µM,7.4,64%,> 1000,,> 1000,10.2 µM,inactive,> 1000,inactive,> 1000,,6.9 µM,,,
CC12CCCC(/C=C/C(=O)NS(=O)(=O)c3cc(F)c(F)cc3F)=C1N(Cc1ccc(F)c(F)c1)C(=O)C2 (centres undefined),> 3000 µg/mL,0.0035 µM,89%,0.0077 µM,9.3,75%,> 1000,inactive,> 1000,3.8 µM,,> 1000,,> 1000,6.2 µM,,13.9 µM,54%,87%
